Test [1] concerns CCRF-CEM. The test can be described thus: Cytotoxicity against CEM (human lymphoblastic leukemia) cells in vitro. It counts as functional.
Test [2] relates to Moloney murine sarcoma virus. Kind of test: Antiviral activity against murine sarcoma virus. In kind it is functional, organism-based. The method in brief:
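Murine C3H/3T3 embryo fibroblasts were seeded at 5 × 10^5 cells/mL. After 24 h, cells were infected with 80 focus-forming units of MSV (from mouse tumours) for 90–120 min at 37 °C. Medium was then replaced by fresh medium containing varied compound concentrations, and MSV-induced transformation was the read-out.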

Test [3] concerns Human alphaherpesvirus 3. Kind of test: Antiviral activity against 07/1 strain of VZV in HEL ([…]) cells. In kind it is functional, organism-based. The essentials:
(§1)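 Inhibition of virus-induced cytopathicity. HSV-1 and HSV-2 were tested in E6SM cells; VZV and CMV in HEL cells. Confluent monolayers were inoculated with 100 CCID50 of virus. After 1–2 h adsorption, residual virus was removed and compound was added at serial concentrations (400, 200, 100, ... μg/mL). Cytopathicity was scored once untreated infected controls reached complete CPE.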

For test [4], the system named is Human immunodeficiency virus 1. Kind of test: Antiviral activity against HIV-1 (IIIB) in CEM (human leukemia) cells. In kind it is functional, organism-based. The settings on record: ccrf-cem. The method in brief:
(§2)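 Human CEM cells (~3 × 10^5 cells/mL) were infected with 100 CCID50 per mL of HIV-1 (IIIB) or HIV-2 (ROD) and seeded into wells containing compound dilutions. After 4 days at 37 °C, syncytium (giant cell) formation was examined microscopically.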

Test [5] is described as follows: Antiviral activity against vaccinia virus in HEL ([…]) cells. In kind it is functional, cell-based.
A short description of test [6]: Antiviral activity against KOS strain of HSV-1 in E6SM cells. In kind it is functional, cell-based, herpes simplex virus. The essentials:
as §1

For test [7], the system named is Cytomegalovirus. Kind of test: Antiviral activity against Davis strain of cytomegalovirus (CMV) in HEL ([…]) cells. It counts as functional, organism-based. The method in brief: as §1
Test [8] relates to Human alphaherpesvirus 3. Kind of test: Antiviral activity against OKA strain of VZV in HEL ([…]) cells. It counts as functional, organism-based. Set-up: unit not given here. The essentials: as §1
Test [9] has as its system Cytomegalovirus. Kind of test: Antiviral activity against AD169 strain of cytomegalovirus (CMV) in HEL ([…]) cells. In kind it is functional, organism-based. The essentials:
as §1

The test system of test [10] is Human immunodeficiency virus 2. Kind of test: Antiviral activity against HIV-2 (ROD) in CEM (human leukemia) cells. In kind it is functional, organism-based. The note with it: ccrf-cem. The method in brief: as §2
Test [11] can be described thus: Antiviral activity against G strain of HSV-2 in E6SM cells. It counts as functional, cell-based, herpes simplex virus. The method in brief: as §1

Data on 13 molecules can be found in ChEMBL document CHEMBL1145896, “5-Substituted-2,4-diamino-6-[2-(phosphonomethoxy)ethoxy]pyrimidines-acyclic nucleoside phosphonate analogues with antiviral activity” (J Med Chem, 2003).

Usually CC50 stands for the concentration giving 50% cytotoxicity. The molecule `Nc1nc(N)c(Cc2ccccc2)c(OCCOCP(=O)(O)O)n1` showed a CC50 in test [1] above 300 µM. Also, the EC50 in [2] is listed as above 1.12 uM ml-1; in test [3], above 0.15 uM ml-1; in test [4], above 0.3 uM ml-1; in [5] it was above 1.2 uM ml-1; in test [6] it was above 1.2 uM ml-1; in [7], above 0.15 uM ml-1. The EC50 in [8] is above 0.15; in test [9], above 0.15 uM ml-1; in [10], above 0.3 uM ml-1.

In test [1], `Nc1nc(N)n(CCOCP(=O)(O)O)c(=O)c1C1CC1` came in with a CC50 above 300 µM. The EC50 is above 1.12 uM ml-1 in test [2]; above 0.15 uM ml-1 in [3]; above 0.3 uM ml-1 in test [4]; above 1.2 uM ml-1 in [5]; above 1.2 uM ml-1 in test [6]; above 1.2 uM ml-1 in test [11]. Also, the EC50 is listed as above 0.15 uM ml-1 in test [9] and above 0.3 uM ml-1 in [10].

Regarding `Nc1nc(N)c(CC(=O)O)c(OCCOCP(=O)(O)O)n1`, the CC50 in [1] was above 300 µM. Besides, the EC50 in test [2] is listed as 0.046 uM ml-1; in test [3] it was above 0.15 uM ml-1; in [4], above 0.3 uM ml-1; in test [5], above 1.2 uM ml-1; in [6] it was above 1.2 uM ml-1; in [11] it was above 1.2 uM ml-1. The EC50 was above 0.15 uM ml-1 in [7], above 0.15 in test [8], above 0.15 uM ml-1 in test [9] and above 0.3 uM ml-1 in [10].

`Nc1nc(N)c(-c2ccccc2)c(OCCOCP(=O)(O)O)n1` gave a half-maximal cytotoxic concentration (CC50) in [1] above 300 µM. Besides, the EC50 in test [2] is listed as above 1.12 uM ml-1; in [3] it was above 0.15 uM ml-1; in test [4], above 0.3 uM ml-1; in test [5], above 1.2 uM ml-1; in test [6] it was above 1.2 uM ml-1; in test [11] it was above 1.2 uM ml-1. In addition, the EC50 in [7] is recorded as above 0.15 uM ml-1; in [8], above 0.15; in test [9] it was above 0.15 uM ml-1; in [10] it was above 0.3 uM ml-1.

In test [1], `C[C@H](Cn1cnc2c(N)ncnc21)OCP(=O)(O)O` [TENOFOVIR ANHYDROUS] returned a CC50 of 410 µM. For the same molecule, the EC50 in [2] was 0.0046 uM ml-1; in test [3] it was 0.17 uM ml-1; in [4] it was 0.0012 uM ml-1; in test [5] it was above 0.17 uM ml-1; in [6], above 0.17 uM ml-1; in [11] it was above 0.17 uM ml-1. Further, the results for the EC50 in test [7], in test [9] and in test [10] were above 0.17 uM ml-1, above 0.17 uM ml-1 and 0.0014 uM ml-1, respectively.

With `Nc1nc(N)c(Cl)c(OCCOCP(=O)(O)O)n1`, in test [1], the 50% cytotoxic concentration (CC50) is 300 µM. For the same molecule, the EC50 is 0.0028 uM ml-1 in test [2]; 0.0031 uM ml-1 in test [4]; above 1.2 uM ml-1 in test [5]; above 1.2 uM ml-1 in test [6]; above 1.2 uM ml-1 in test [11]; above 0.6 uM ml-1 in [7]. Besides, the EC50 in test [9] is reported as above 0.12 uM ml-1; in [10] it was 0.0044 uM ml-1.

`CCOC(=O)Cc1c(N)nc(N)nc1OCCOCP(=O)(O)O`: the CC50 in [1] is above 300 µM. Further, the EC50 in [2] was 0.035 uM ml-1; in test [3], above 0.15 uM ml-1; in [4] it was above 0.3 uM ml-1; in test [5], above 1.2 uM ml-1; in test [6], above 1.2 uM ml-1; in [11], above 1.2 uM ml-1. The EC50 is reported as above 0.15 uM ml-1 in test [7], above 0.15 in test [8], above 0.15 uM ml-1 in [9] and 0.078 uM ml-1 in [10].

With `Nc1nc(N)c(Br)c(OCCOCP(=O)(O)O)n1`, in [1], the CC50 is above 300 µM. For the same molecule, the EC50 in test [2] is recorded as 0.007 uM ml-1; in test [3] it was above 0.15 uM ml-1; in [4], 0.0073 uM ml-1; in test [5], 0.7 uM ml-1; in [6], 0.7 uM ml-1; in test [11] it was 0.7 uM ml-1. In addition, the EC50 in [9] is given as above 0.15 uM ml-1; in test [10], 0.0095 uM ml-1.

In turn, `C=CCc1c(N)nc(N)nc1OCCOCP(=O)(O)O` came in with a CC50 in test [1] above 300 µM. Moreover, the EC50 in test [2] was above 1.12 uM ml-1; in test [3] it was above 0.15 uM ml-1; in [4], above 0.3 uM ml-1; in [5], above 1.2 uM ml-1; in test [6] it was above 1.2 uM ml-1; in test [11] it was 0.79 uM ml-1. The EC50 in test [7] is recorded as above 0.15 uM ml-1; in test [8] it was above 0.15; in [9], above 0.15 uM ml-1; in test [10] it was above 0.3 uM ml-1.

As to `Nc1nc(N)n(CCOCP(=O)(O)O)c(=O)c1-c1ccccc1`, the CC50 in test [1] is above 300 µM. Further, the EC50 was above 1.12 uM ml-1 in [2]; above 0.15 uM ml-1 in test [3]; above 0.3 uM ml-1 in test [4]; above 1.2 uM ml-1 in [5]; above 1.2 uM ml-1 in [6]; above 1.2 uM ml-1 in test [11]. Also, the EC50 is above 0.15 uM ml-1 in test [7], above 0.15 in [8], above 0.15 uM ml-1 in [9] and above 0.3 uM ml-1 in test [10].

In turn, `C=CCc1c(N)nc(N)n(CCOCP(=O)(O)O)c1=O` returned a CC50 in test [1] above 300 µM. In addition, the EC50 is recorded as above 1.12 uM ml-1 in [2]; above 0.15 uM ml-1 in test [3]; above 0.3 uM ml-1 in [4]; above 1.2 uM ml-1 in [5]; above 1.2 uM ml-1 in test [6]; 0.77 uM ml-1 in test [11]. In addition, the EC50 in test [7] was above 0.15 uM ml-1; in [8] it was above 0.15; in test [9], above 0.15 uM ml-1; in [10] it was above 0.3 uM ml-1.

In test [1], `Cc1c(N)nc(N)n(CCOCP(=O)(O)O)c1=O` displayed a CC50 above 300 µM. The EC50 in test [2] is above 1.12 uM ml-1; in test [3], above 0.15 uM ml-1; in [4] it was above 0.3 uM ml-1; in test [5], above 1.2 uM ml-1; in test [6] it was above 1.2 uM ml-1; in test [11] it was above 1.2 uM ml-1. The EC50 was above 0.15 uM ml-1 in [9] and above 0.3 uM ml-1 in test [10].

Take `Nc1ncnc2c1ncn2CCOCP(=O)(O)O` [ADEFOVIR]: the CC50 in test [1] is 56 µM. The EC50 in test [2] is recorded as 0.0022 uM ml-1; in test [4], 0.0033 uM ml-1; in test [5], above 0.17 uM ml-1; in test [6], 0.024 uM ml-1; in test [11], 0.024 uM ml-1; in test [7], 0.27 uM ml-1. The EC50 is given as 0.1 uM ml-1 in [9] and 0.0066 uM ml-1 in test [10].
